The text below walks through data of article PMC5131535 (ACS chemical neuroscience, 2016).

One series has as its target T1, Kir7.1-M125R (Homo sapiens, UniProt O60928, M125R).
T1 sequence (O60928 1-360 M125R): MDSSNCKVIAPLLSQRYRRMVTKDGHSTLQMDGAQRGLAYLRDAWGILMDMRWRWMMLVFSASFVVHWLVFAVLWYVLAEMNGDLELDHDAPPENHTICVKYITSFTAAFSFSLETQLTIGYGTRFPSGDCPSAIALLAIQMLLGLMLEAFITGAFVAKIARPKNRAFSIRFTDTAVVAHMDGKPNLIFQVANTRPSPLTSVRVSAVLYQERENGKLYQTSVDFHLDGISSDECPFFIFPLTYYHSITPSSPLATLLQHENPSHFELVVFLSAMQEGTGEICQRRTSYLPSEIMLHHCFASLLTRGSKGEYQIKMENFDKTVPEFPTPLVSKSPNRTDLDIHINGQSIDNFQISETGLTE
Put plainly: Tl+ flux assay in T-REx-HEK293 cells expressing Kir7.1-M125R. Type of series: cell-based. An outline of the steps: (§1)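 Tetracycline-inducible stable T-REx-HEK-293 lines, induced overnight with 1 µg/ml tetracycline in DMEM/10% dialyzed FBS. Cells loaded 1 hr with 1.2 µM Thallos-AM in HBSS/20 mM HEPES pH 7.3 with 0.01% Pluronic F-127. Baseline fluorescence (ex 470, em 540 nm) read at 1 Hz before adding stimulus buffer with 1.8 mM Tl₂SO₄. Traces normalized to first point and vehicle-subtracted; slope taken 5–20 s post-Tl⁺; IC50 by nonlinear regression of CRCs.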

Series [1] has as its target T2, Kir7.1 (Homo sapiens, UniProt O60928, M125R).
T2 sequence (O60928 1-360 M125R): T1 sequence (O60928 1-360 M125R)
Put plainly: Whole-cell patch clamp electrophysiology, Kir7.1. The following applies: Kir7.1 IC50 (Patch clamp), -120 mV. It is filed as cell-based. Put shortly: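 Human Kir7.1 (WT or mutant) was transiently co-transfected with EGFP into HEK-293T cells, which were replated next day on poly-L-lysine coverslips. Whole-cell clamp used bath 5 mM KCl, pH 7.4, and pipette 135 mM KCl, pH 7.3. Cells were held at −75 mV, stepped 500 ms to −120 mV, then ramped to 120 mV, every 5 s. Increasing test-compound doses were superfused, then BaCl₂ block; current read at −120 mV; variable-slope Hill fit, mean of n = 5.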
(In general: In patch-clamp work, channel activity is measured electrically.)

For a further series, the system named is Kir1.1. Put plainly: Tl+ flux selectivity assay, Kir1.1. The note with it: Thallium flux, Kir7.1 over Kir1.1. Type of series: cell-based. An outline of the steps:
as §1

For series [2], the target named is T3, Kir2.1 (Homo sapiens, UniProt P63252).
T3 sequence (P63252 1-427): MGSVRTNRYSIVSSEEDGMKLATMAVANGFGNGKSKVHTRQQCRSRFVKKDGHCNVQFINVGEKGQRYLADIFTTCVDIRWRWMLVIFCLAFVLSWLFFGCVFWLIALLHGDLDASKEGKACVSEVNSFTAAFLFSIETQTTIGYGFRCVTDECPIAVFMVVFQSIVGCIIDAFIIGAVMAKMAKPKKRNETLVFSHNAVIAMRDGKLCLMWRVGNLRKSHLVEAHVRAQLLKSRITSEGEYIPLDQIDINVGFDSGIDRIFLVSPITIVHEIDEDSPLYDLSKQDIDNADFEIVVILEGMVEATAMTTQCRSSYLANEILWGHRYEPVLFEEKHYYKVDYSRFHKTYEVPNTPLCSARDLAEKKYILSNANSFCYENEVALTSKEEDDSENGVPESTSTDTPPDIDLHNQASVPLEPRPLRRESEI
Put plainly: Tl+ flux selectivity assay, Kir2.1. Type of series: cell-based. The following applies: Thallium flux, Kir7.1 over Kir2.1. An outline of the steps: as §1

A further series has as its target T4, Kir2.2 (Homo sapiens, UniProt Q14500).
T4 sequence (Q14500 1-433): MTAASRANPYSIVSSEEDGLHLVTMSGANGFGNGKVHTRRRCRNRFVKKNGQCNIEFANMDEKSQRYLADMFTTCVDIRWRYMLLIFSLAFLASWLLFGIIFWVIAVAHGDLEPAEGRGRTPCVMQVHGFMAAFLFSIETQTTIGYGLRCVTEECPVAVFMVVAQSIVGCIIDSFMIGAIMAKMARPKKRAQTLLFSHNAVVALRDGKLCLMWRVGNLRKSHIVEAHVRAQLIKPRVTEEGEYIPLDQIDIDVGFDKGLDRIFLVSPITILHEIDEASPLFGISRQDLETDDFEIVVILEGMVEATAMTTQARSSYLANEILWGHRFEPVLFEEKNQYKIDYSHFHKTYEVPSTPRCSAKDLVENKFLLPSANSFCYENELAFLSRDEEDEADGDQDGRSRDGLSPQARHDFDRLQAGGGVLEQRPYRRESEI
Kind of series: Tl+ flux selectivity assay, Kir2.2. The note with it: Thallium flux, Kir7.1 over Kir2.2. Type of series: cell-based.

A further series concerns the target T5, Kir2.3 (Homo sapiens, UniProt P48050).
T5 sequence (P48050 1-445): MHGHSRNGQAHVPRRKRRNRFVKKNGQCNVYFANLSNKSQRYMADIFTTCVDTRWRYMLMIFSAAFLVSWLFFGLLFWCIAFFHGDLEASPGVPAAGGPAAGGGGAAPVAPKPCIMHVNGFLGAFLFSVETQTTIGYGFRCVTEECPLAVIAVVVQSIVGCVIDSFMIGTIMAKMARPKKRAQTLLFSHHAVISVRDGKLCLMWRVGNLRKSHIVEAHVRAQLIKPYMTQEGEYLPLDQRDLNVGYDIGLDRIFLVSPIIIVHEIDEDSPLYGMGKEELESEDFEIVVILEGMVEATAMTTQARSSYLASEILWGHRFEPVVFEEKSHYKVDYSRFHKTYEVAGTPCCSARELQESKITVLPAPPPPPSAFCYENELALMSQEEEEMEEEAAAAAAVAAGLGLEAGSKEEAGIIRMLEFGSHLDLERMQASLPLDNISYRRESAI
Kind of series: Tl+ flux selectivity assay, Kir2.3. The following applies: Thallium flux, Kir7.1 over Kir2.3. It is filed as cell-based.

In another series the target is T6, Kir4.1 (Homo sapiens, UniProt P78508).
T6 sequence (P78508 1-379): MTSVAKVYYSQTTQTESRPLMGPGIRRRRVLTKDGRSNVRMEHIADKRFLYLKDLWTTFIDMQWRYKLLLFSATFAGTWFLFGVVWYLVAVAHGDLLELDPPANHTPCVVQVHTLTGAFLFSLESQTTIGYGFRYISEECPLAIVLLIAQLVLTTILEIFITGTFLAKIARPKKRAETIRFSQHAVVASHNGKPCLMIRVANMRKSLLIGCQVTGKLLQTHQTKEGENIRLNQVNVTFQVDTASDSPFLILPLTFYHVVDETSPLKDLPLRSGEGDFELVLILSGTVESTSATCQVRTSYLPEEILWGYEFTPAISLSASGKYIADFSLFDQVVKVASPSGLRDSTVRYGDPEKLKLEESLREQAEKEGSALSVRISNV
Kind of series: Tl+ flux selectivity assay, Kir4.1. The following applies: Thallium flux, Kir7.1 over Kir4.1. Type of series: cell-based. Put shortly: as §1

The next series concerns the target Kir6.2/SUR1 (Homo sapiens, UniProt Q14654). Kind of series: Tl+ flux selectivity assay, Kir6.2/SUR1. Type of series: cell-based. The following applies: Thallium flux, Kir7.1 over Kir6.2/SUR1. An outline of the steps: as §1
Series [3] is described as follows: Protein binding in plasma. The note with it: rat.
Series [4] is described as follows: Protein binding in plasma. The note with it: mouse.
A short description of series [5]: Protein binding in plasma. The following applies: human.
The test system of series [6] is Kir7.1. The note with it: read-out: Kir7.1 IC50 EP, cited from earlier work.
Series [7] concerns ROMK. The note with it: read-out: ROMK IC50 EP, cited from earlier work.
For series [8], the target named is T3, Kir2.1. The following applies: read-out: Kir2.1 IC50; at pH 8.0; ref [24]; cited from earlier work.
The subject of series [9] is ROMK. The note with it: read-out: ROMK IC50 Tl+; ref [16]; cited from earlier work.

Several values for one entry are separate records, joined by “and”; a condition that tells them apart may be missing. Equal entries are not always repeated. Where two headings read alike, the source gives them in different places. A value given as a limit tells only on which side of the number the result lay.

Kir6.2/SUR1, sequence (Q14654 whole entry): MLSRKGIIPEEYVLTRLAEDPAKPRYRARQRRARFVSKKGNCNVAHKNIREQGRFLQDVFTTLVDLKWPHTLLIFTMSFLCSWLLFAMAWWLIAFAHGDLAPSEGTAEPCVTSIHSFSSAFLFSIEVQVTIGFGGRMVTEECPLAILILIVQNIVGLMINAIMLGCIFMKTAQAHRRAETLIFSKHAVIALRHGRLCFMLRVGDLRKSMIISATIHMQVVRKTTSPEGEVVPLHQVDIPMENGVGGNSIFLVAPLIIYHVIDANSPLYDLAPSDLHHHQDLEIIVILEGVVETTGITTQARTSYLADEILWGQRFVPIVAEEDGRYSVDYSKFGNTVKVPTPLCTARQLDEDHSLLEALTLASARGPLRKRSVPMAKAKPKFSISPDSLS
Kir6.2/SUR1, sequence (Q09428 whole entry partner): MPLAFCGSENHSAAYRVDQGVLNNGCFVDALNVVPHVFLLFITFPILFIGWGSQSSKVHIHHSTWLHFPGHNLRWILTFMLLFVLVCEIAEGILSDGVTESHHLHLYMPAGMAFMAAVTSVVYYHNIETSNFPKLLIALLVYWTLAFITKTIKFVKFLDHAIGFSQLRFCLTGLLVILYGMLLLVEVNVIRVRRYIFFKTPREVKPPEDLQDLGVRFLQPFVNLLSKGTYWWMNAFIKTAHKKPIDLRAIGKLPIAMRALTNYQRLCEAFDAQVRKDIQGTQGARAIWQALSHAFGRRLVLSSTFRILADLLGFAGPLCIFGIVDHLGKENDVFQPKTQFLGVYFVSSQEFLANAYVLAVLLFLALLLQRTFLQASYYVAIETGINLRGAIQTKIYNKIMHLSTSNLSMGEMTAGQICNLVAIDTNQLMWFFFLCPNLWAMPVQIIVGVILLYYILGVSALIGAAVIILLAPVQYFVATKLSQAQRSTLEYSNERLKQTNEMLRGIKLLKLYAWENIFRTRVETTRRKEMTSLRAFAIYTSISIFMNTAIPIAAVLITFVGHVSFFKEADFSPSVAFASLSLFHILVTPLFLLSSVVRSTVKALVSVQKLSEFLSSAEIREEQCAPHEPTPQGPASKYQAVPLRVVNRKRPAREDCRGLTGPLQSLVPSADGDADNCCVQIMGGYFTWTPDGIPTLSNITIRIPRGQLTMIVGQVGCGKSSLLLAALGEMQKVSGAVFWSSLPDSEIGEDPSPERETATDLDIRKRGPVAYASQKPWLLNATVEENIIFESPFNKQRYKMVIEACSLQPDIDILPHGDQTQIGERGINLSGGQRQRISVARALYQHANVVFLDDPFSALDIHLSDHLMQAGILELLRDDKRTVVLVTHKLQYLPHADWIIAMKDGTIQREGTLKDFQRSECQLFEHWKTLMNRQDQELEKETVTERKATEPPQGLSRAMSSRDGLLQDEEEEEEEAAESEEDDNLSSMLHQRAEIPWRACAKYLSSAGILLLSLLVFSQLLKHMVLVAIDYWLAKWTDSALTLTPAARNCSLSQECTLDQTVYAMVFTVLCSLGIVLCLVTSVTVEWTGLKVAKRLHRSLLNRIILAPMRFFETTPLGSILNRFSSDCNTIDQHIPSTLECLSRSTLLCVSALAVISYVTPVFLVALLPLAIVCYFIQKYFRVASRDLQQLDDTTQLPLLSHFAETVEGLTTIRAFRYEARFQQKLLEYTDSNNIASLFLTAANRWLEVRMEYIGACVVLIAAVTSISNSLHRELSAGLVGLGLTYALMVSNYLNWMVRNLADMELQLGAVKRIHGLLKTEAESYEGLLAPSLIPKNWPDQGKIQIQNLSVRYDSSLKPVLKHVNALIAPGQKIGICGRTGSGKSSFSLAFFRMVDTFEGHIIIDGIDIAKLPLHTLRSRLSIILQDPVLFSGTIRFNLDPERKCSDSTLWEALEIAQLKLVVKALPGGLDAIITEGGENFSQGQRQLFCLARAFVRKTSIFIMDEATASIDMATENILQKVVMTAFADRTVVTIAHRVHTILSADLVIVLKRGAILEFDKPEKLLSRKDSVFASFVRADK

On to `CC(C)(C)OC(=O)NC1CCN(Cc2cc(Cl)c3cccnc3c2O)CC1` [Compound 11, tert-Butyl (1-((5-chloro-8-hydroxyquinolin-7-yl)methyl)piperidin-4-yl)carbamate], for which the results for the IC50 at Kir7.1-M125R and on Kir7.1 [1] were 1700 nM and 470 nM, respectively. The “Kir Channel Selectivity (Fold) 1.1” value in the series with Kir1.1 was more than 18 Fold. In addition, the “Kir Channel Selectivity (Fold) 2.1” value on Kir2.1 [2] was more than 18 Fold. Further, the “Kir Channel Selectivity (Fold) 2.2” value at Kir2.2 is more than 18 Fold. Also, the “Kir Channel Selectivity (Fold) 2.3” value at Kir2.3 is more than 18 Fold. Also, the “Kir Channel Selectivity (Fold) 4.1” value at Kir4.1 is listed as more than 18 Fold. The “Kir Channel Selectivity (Fold) 6.2” value on Kir6.2/SUR1 amounted to 1 Fold. Also, the figures for the fraction unbound in [3], in series [4] and in [5] were 0.036, 0.056 and 0.011, respectively.

Consider `COc1ccc(CNCc2cccc3ccccc23)cc1` [ML133], for which the results for the IC50 in the series on Kir7.1 [6] (ref [24]), with ROMK [7] (ref [24]) and at Kir2.1 [8] were 33000 nM, more than 300000 nM and 300 nM, respectively.

Take `O=[N+]([O-])c1ccc(CN2CCOCCOCCN(Cc3ccc([N+](=O)[O-])cc3)CCOCC2)cc1` [VU590]: the concentration for half-maximal inhibition (IC50) (as a rule, the concentration at which inhibition is half-maximal) with Kir7.1 [6] (ref [16]) was ~8000 nM and 8000 nM; in the series with ROMK [9], 300 nM; in the series with ROMK [7] (ref [16]), 240 nM.
